Data set [1] in a line: Half life in rat fecal matter assessed as release of 4-aminosalicylic acid. The class given is ADME, tissue-based, Feces. Particulars: in vitro. In a few lines: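 Prodrug in phosphate buffer pH 7.4 (250 µg/ml, diluted to 50 µg/ml in 5 ml) added to 1 g fresh rat feces; incubated 37 °C anaerobically in a CO2 incubator for up to 20 h. Remaining prodrug read by UV at 255 nm (4AP) or 290 nm (4AT) against calibration curves; first-order fits, triplicate, mean K.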

Data set [2] can be described thus: Stability assessed as half life in hydrochloric acid buffer at pH 1.2. The class given is physicochemical. In a few lines: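 10 mg prodrug in 900 ml HCl buffer pH 1.2 (0.05 M, ionic strength 0.5 set with KCl) at 37 ± 1 °C for 10 h. Remaining prodrug followed by UV at 251 and 285 nm; first-order kinetics, triplicate.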
Data set [3] has as its system Rattus norvegicus. The experiment in a line: Antiinflammatory activity against TNBS-induced po dosed Wistar rat colitis model assessed as inhibition of MPO activity in neutrophils per 100 mg of tissue. The class given is functional. In short, it runs like this: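 Colonic tissue from TNBS-colitis rats given oral treatment; MPO measured by the Krawisz method, one unit degrading […] hydrogen peroxide at 25 °C; reported as mU per 100 mg wet tissue.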

The species named for data set [4] is Rattus norvegicus. Description: Antiinflammatory activity against TNBS-induced Wistar rat colitis model assessed as decrease in ratio of colon to body weight treated rectally 3 days after TNBS induction for 8 days measured after 24 hrs of last treatment. The class given is functional, organism-based. The note with it: in the assay text read “treated orally” for “treated rectally”. In short, it runs like this:
(§1)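 Wistar rats (200–250 g, 12–15 weeks, n = 6/group), fasted 48 h, given TNBS 100 mg/kg in 50% ethanol (500 µl) intrarectally 8 cm via catheter under light ether; untreated 3 days, then dosed (controls got 1% carboxymethylcellulose); 11-day study. Sacrificed 24 h after last dose under isoflurane; 8 cm colon excised, colon/body weight ratio taken; mean of six.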

For data set [5], the system named is Rattus norvegicus. Description: Half life in TNBS-induced po dosed Wistar rat colitis model assessed as assessed as release of 4-aminosalicylic acid. The class given is ADME, organism-based. The note with it: in vivo.
A further data set concerns Liver. Description: Toxicity in rat liver. The class given is tissue-based. The note with it: in vivo.
In data set [6] the test system is Rattus norvegicus. Description: Antiinflammatory activity against TNBS-induced Wistar rat colitis model assessed as decrease in ratio of colon to body weight treated po 3 days after TNBS induction for 8 days measured after 24 hrs of last treatment. The class given is functional. In short, it runs like this:
as §1

Data set [7] is described as follows: Aqueous solubility of the compound. The class given is physicochemical. The note with it: water (aqueous). In short, it runs like this: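 Solubility in distilled water at room temperature (25 ± 1 °C).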
A short description of data set [8]: Stability assessed as half life in phosphate buffer at pH 7.4. The class given is physicochemical. In a few lines:
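Same set-up in phosphate buffer pH 7.4 (0.05 M, ionic strength 0.5 with KCl), 37 ± 1 °C, 10 h. Remaining prodrug read by UV at 255 and 290 nm; first-order kinetics, triplicate.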

Another data set concerns Pancreas. The experiment in a line: Toxicity in rat pancreas. The class given is tissue-based. Particulars: in vivo.
Data set [9] has as its system Rattus norvegicus. Description: Ulcerogenic effect in rat colon assessed as ulcer index at 2258.01 mg/kg by Rainsford's cold stress method. The class given is toxicity, organism-based. Set-up: dose 2258.01 mg/kg. The note with it: in vivo.
Data set [10] is described as follows: Partition coefficient, log p in n-octanol/phosphate buffer at pH 7.4. The class given is physicochemical. In short, it runs like this: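 Partitioning between n-octanol and phosphate buffer pH 7.4 at 25 ± 1 °C.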
Data set [11] relates to Rattus norvegicus. The experiment in a line: Antiinflammatory activity against TNBS-induced Wistar rat colitis model assessed as decrease in severity of inflammation treated po 3 days after TNBS induction measured on day 7. The class given is functional, organism-based. In short, it runs like this:
(§2)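 TNBS colitis in Wistar rats (100 mg/kg in 50% ethanol, intrarectal, 48 h fast), left untreated 3 days before dosing, vehicle 1% carboxymethylcellulose. Weight loss, stool consistency and rectal bleeding scored daily over 11 days; the daily clinical activity score is the average of the three, 0 (healthy) to 4 (maximal colitis); mean of six rats.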

The species named for data set [12] is Rattus norvegicus. The experiment in a line: Antiinflammatory activity against TNBS-induced Wistar rat colitis model assessed as decrease in severity of inflammation treated rectally 3 days after TNBS induction measured on day 7. The class given is functional, organism-based. Particulars: in the assay text read “treated orally” for “treated rectally”. In a few lines:
as §2

Data set [13] deals with Rattus norvegicus. Description: Ulcerogenic effect in rat colon assessed as ulcer index at 2263.75 mg/kg by Rainsford's cold stress method. The class given is toxicity, organism-based. Set-up: dose 2263.75 mg/kg. Particulars: in vivo.
In data set [14] the test system is Rattus norvegicus. The experiment in a line: Ulcerogenic effect in rat colon assessed as ulcer index at 1154.30 mg/kg by Rainsford's cold stress method. The class given is toxicity, organism-based. Also on record: dose 1154.3 mg/kg. Particulars: in vivo, 1154.3 mg/kg.
The test system of data set [15] is Rattus norvegicus. Description: Inhibition of TNBS-induced morphological change in rectaly administered Wistar rat colon. The class given is functional, organism-based.
The species named for data set [16] is Rattus norvegicus. The experiment in a line: Antiinflammatory activity against TNBS-induced Wistar rat colitis model assessed as decrease in severity of inflammation treated rectally 3 days after TNBS induction for 8 days measured after 24 hrs of last treatment. The class given is functional, organism-based. In short, it runs like this: as §2
The subject of data set [17] is Rattus norvegicus. Description: Half life in TNBS-induced po dosed Wistar rat colitis model assessed as assessed as release of 5-aminosalicylic acid. The class given is ADME, organism-based. Particulars: in vivo.
The subject of data set [18] is Rattus norvegicus. The experiment in a line: Ulcerogenic effect in rat colon assessed as ulcer index at 3000 mg/kg by Rainsford's cold stress method. The class given is toxicity, organism-based. The note with it: in vivo. Set-up: dose 3000 mg/kg.

Active and inactive are the calls of the source. No cut-off for these calls is given here. Where only a bound is given, the exact number is not on record here.

One may read the half-life as how long it takes for the measured level to halve. For orientation: solubility means the dissolved amount per volume that the medium holds. High values mean a readily soluble substance, low ones a poorly soluble substance. Usually logD stands for the decadic logarithm of the distribution of all forms, ionised or not, between an organic phase and buffer at a given pH. `Nc1ccc(C(=O)N[C@@H](Cc2c[nH]c3ccccc23)C(=O)[O-])c(O)c1.[Na+]`: the t1/2 in [1] is 5.72 h; in the data set on Rattus norvegicus [5] it was 6 h. Besides, the half-life in data set [2] and in data set [8] was greater than 10 h each time. In addition, the figures for the Activity in the data set on Rattus norvegicus [3], with Liver and in the data set on Pancreas were 49.24 mU, “Non-toxic” and “Non-toxic”, respectively. For the same compound, the result in the data set filed under Rattus norvegicus [4], in the data set on Rattus norvegicus [11] and in the data set listed under Rattus norvegicus [12] was Active. Further, in the data set with Rattus norvegicus [6], the Ratio is on record as 0.0071. Also, the solubility in data set [7] is 260 mg/mL. In addition, in the data set with Rattus norvegicus [9], the UI was determined as 8.4. Also, the logD in data set [10] was -0.19.

Turning to `Nc1ccc(C(=O)N[C@H](Cc2ccccc2)C(=O)[O-])c(O)c1.[Na+]`, the values for the t1/2 (in [1]; with Rattus norvegicus [5]) were 6.87 h and 6 h, respectively. The half-life in [2] and in data set [8] was greater than 10 h in each case. Moreover, the Activity with Rattus norvegicus [3] is 46.57 mU; with Liver, “Non-toxic”; with Pancreas, “Non-toxic”. Also, the outcome in the data set filed under Rattus norvegicus [4], in the data set with Rattus norvegicus [11] and in the data set filed under Rattus norvegicus [12] was Active. In addition, in the data set on Rattus norvegicus [6], the Ratio was 0.0073. Moreover, the concentration in solution in [7] (solubility) was 330 mg/mL. The compound also came in with a pH-dependent lipophilicity (logD) in data set [10] of -0.21. The UI in the data set with Rattus norvegicus [13] stood at 6.

As for `Nc1ccc(C(=O)O)c(O)c1` [AMINOSALICYLIC ACID], the Activity with Rattus norvegicus [3] was found to be 70.51 mU. Further, the result in the data set filed under Rattus norvegicus [4], with Rattus norvegicus [11] and in the data set listed under Rattus norvegicus [12] was Active. Also, the UI with Rattus norvegicus [14] is on record as 69.61. This compound also displayed a log distribution coefficient (logD) in data set [10] of 1.01.

`N[C@H](Cc1ccccc1)C(=O)O` [D-PHENYLALANINE]: the Activity in the data set on Rattus norvegicus [3] worked out at 61.43 mU. Moreover, the result in the data set filed under Rattus norvegicus [4], in the data set on Rattus norvegicus [15], in the data set listed under Rattus norvegicus [16], with Rattus norvegicus [11] and in the data set filed under Rattus norvegicus [12] was Active.

Turning to `Nc1ccc(O)c(C(=O)O)c1` [MESALAMINE], the Activity with Rattus norvegicus [3] was 60.85 mU. Also, the UI in the data set with Rattus norvegicus [14] was 60.03. In addition, the outcome with Rattus norvegicus [11] and in the data set filed under Rattus norvegicus [12] was Active.

With `Nc1ccc(S(=O)(=O)Nc2ccccn2)cc1` [SULFAPYRIDINE], the t1/2 in the data set on Rattus norvegicus [17] amounted to 2 h.

For `O=C(O)c1cc(/N=N/c2ccc(S(=O)(=O)Nc3ccccn3)cc2)ccc1O` [SULFASALAZINE], in the data set with Rattus norvegicus [3], the Activity came to 46.63 mU. Besides, in the data set with Rattus norvegicus [18], the UI came out at 5.83. For the same compound, the t1/2 with Rattus norvegicus [17] was found to be 2 h. Besides, the outcome with Rattus norvegicus [11] and in the data set listed under Rattus norvegicus [12] was Active.

On to `N[C@@H](Cc1c[nH]c2ccccc12)C(=O)O` [TRYPTOPHAN], for which the Activity with Rattus norvegicus [3] came to 72.25 mU. Besides, the outcome in the data set listed under Rattus norvegicus [4], with Rattus norvegicus [15], in the data set listed under Rattus norvegicus [16], with Rattus norvegicus [11] and in the data set listed under Rattus norvegicus [12] was Active.

The values are drawn from ChEMBL document CHEMBL1153853, “Colon-specific mutual amide prodrugs of 4-aminosalicylic acid for their mitigating effect on experimental colitis in rats” (Eur J Med Chem, 2009).
